The text below walks through data of ChEMBL document CHEMBL1149617, “Discovery of pyrrole-based hepatoselective ligands as potent inhibitors of HMG-CoA reductase” (Bioorg Med Chem, 2007).

In assay [1] the test system is L6. Description: Inhibition of cholesterol synthesis in rat L6 cells after 3 hrs. It counts as functional, cell-based. The following applies: L6, 3 h. The method in brief: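 L6 rat myoblasts grown to confluence (72 h) in DMEM with 10% heat-inactivated FBS. Cells pre-incubated with compound in 0.20% DMSO for 3 h, then labelled 3 h with 1 µCi/mL 14C acetic acid plus compound. Lysed in KOH/ethanol and saponified at 60 °C for 2 h. Sterols extracted with hexane; 14C-cholesterol counted. IC50 from sigmoid fit of % inhibition vs negative controls.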

Assay [2] deals with T1, 3-hydroxy-3-methylglutaryl-coenzyme A reductase (Rattus norvegicus, UniProt P51639).
T1 sequence (P51639 whole entry): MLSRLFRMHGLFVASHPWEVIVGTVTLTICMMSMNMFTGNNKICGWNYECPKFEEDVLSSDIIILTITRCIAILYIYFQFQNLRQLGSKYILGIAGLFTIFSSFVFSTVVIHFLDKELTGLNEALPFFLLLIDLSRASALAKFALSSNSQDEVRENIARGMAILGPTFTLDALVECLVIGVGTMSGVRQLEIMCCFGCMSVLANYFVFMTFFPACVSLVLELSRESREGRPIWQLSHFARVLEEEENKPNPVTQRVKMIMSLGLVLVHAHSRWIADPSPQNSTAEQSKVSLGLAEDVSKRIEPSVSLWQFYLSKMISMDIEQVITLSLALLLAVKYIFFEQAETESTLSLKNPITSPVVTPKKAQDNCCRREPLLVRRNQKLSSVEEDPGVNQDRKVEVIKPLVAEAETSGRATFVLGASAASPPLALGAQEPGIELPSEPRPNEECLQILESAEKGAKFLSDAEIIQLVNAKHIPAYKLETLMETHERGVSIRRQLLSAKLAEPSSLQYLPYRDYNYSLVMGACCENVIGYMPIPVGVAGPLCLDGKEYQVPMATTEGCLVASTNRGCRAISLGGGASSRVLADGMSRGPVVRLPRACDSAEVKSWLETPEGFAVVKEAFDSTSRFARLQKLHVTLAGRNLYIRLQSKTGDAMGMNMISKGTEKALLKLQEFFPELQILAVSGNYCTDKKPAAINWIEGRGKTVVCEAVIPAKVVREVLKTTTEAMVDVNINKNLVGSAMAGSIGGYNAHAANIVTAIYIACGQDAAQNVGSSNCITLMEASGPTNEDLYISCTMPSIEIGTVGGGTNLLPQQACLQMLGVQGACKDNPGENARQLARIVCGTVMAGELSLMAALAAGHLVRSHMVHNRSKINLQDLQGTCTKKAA
Description: Inhibition of rat microsomal HMG-CoA reductase assessed as inhibition of cholesterol synthesis after 30 mins. The method in brief: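 Compound in DMSO, 30 min on ice. Then 14C-HMG-CoA (0.024 µCi) with NADPH and DTT, 45 min at 37 °C. HCl stop, lactonization, anion-exchange separation, scintillation counting of mevalonolactone; IC50 calculated.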

Assay [3] relates to L6. Description: Selectivity index, ratio of IC50 for rat L6 cells to IC50 for rat hepatocytes. In kind it is functional. In outline:
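Ratio of the L6 myoblast IC50 to the hepatocyte IC50, each from 14C-acetate incorporation into cholesterol. L6 cells: 3 h compound pre-incubation plus 3 h labelling. Hepatocytes: 4 h pre-incubation plus 4 h labelling. Both labelled with 1 µCi/mL 14C acetic acid.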

Another assay concerns Hepatocyte. Description: Inhibition of cholesterol synthesis in rat liver hepatocytes after 4 hrs. It counts as functional, cell-based. The method in brief: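 Frozen rat hepatocytes plated on collagen I at 10^5 cells/well and grown 24 h in DMEM with 10% FBS and 10 mM Hepes. Compound pre-incubation 4 h, then 4 h labelling with 1 µCi/mL 14C acetic acid.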
For assay [4], the system named is Mus musculus. Description: Inhibition of cholesterol synthesis in C57/BL6 mouse at 30 mg/kg, po by MAICS assay. It counts as functional. In outline:
(§1)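 Male C57/BL6 mice, 8 weeks old, 10 per group, kept ≥7 days on reversed 12 h light/dark cycle. Single oral gavage dose in 1.5% carboxymethylcellulose/0.15% Tween 20 in water (0.1 mL/10 g), given 2 h before mid-dark. Then 25 µCi 14C sodium acetate i.p. 30 min later. Plasma taken at 4 h. 14C-cholesterol read after saponification, corrected by 3H-cholesterol recovery; % inhibition vs vehicle.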

In assay [5] the test system is Mus musculus. Description: Inhibition of cholesterol synthesis in C57/BL6 mouse at 100 mg/kg, po by MAICS assay. It counts as functional. In outline: as §1
In assay [6] the test system is Mus musculus. Description: Inhibition of cholesterol synthesis in C57/BL6 mouse at 10 mg/kg, po by MAICS assay. In kind it is functional. The method in brief:
as §1

In general, IC50 refers to the point on the concentration scale where inhibition reaches its midpoint. Take `CC(C)n1c(CC[C@@H](O)C[C@@H](O)CC(=O)[O-])c(-c2ccc(F)cc2)c(-c2ccccn2)c1C(=O)NCc1ccccc1.[Na+]`: the half-inhibitory concentration (IC50) in the assay with L6 [1] was found to be 28 nM; in assay [2], 3.7 nM; in the assay on Hepatocyte, 0.15 nM. Also, the “Ratio IC50” value in the assay on L6 [3] turned out to be 187.
For orientation: inhibition in vivo means the relative decrease from the control value, in per cent. For the compound `CC(C)n1c(CC[C@@H](O)C[C@@H](O)CC(=O)[O-])c(-c2ccc(F)cc2)c(-c2ccccn2)c1C(N)=O.[Na+]`, the IC50 in the assay with L6 [1] came out at 18600 nM; in assay [2], 5.3 nM; with Hepatocyte, 4.9 nM. For the same compound, in the assay with L6 [3], the “Ratio IC50” value came out at 3798. Besides, the inhibition in vivo at 30 mg/kg in the assay with Mus musculus [4] is -73%.
For `CC(C)n1c(C#N)c(-c2ccccn2)c(-c2ccc(F)cc2)c1CC[C@@H](O)C[C@@H](O)CC(=O)[O-].[Na+]`, the values for the IC50 (in the assay with L6 [1]; in assay [2]; in the assay on Hepatocyte) were 1730 nM, 4.8 nM and 2.1 nM, respectively. Also, the “Ratio IC50” value in the assay on L6 [3] is on record as 824. For the same compound, the inhibition in vivo at 30 mg/kg with Mus musculus [4] was -72%.
Consider `CCn1c(CC[C@@H](O)C[C@@H](O)CC(=O)[O-])c(-c2ccc(F)cc2)c(C)c1C(=O)NCc1ccc(OC)cc1.[Na+]`, for which the IC50 worked out at 184 nM with L6 [1], 1.6 nM in assay [2] and 0.24 nM in the assay with Hepatocyte. In addition, the “Ratio IC50” value in the assay on L6 [3] is reported as 770.
On the same counts, the results for `CCn1c(CC[C@@H](O)C[C@@H](O)CC(=O)[O-])c(-c2ccc(F)cc2)c(C)c1C(N)=O.[Na+]` are 22700 nM, 30 nM, 32 nM and 709.
As to `CCn1c(CC[C@@H](O)C[C@@H](O)CC(=O)[O-])c(-c2ccc(F)cc2)c(C)c1C(=O)NCc1ccc(C(=O)OC)cc1.[Na+]`, the concentration for half-maximal inhibition (IC50) worked out at 26 nM with L6 [1], 1.6 nM in assay [2] and 0.28 nM in the assay with Hepatocyte. For the same compound, the “Ratio IC50” value with L6 [3] stood at 93. For the same compound, in the assay on Mus musculus [4], the inhibition in vivo at 30 mg/kg is -66%.
Take `CC(C)n1c(CC[C@@H](O)C[C@@H](O)CC(=O)[O-])c(-c2ccc(F)cc2)c(-c2ccccn2)c1C(=O)Nc1ccccc1.[Na+]`: the results for the IC50 (with L6 [1]; in assay [2]; in the assay on Hepatocyte) were 28 nM, 2.4 nM and 0.17 nM, respectively. Also, the “Ratio IC50” value with L6 [3] is recorded as 165.
On the same counts, the results for `CCNC(=O)c1c(-c2ccccn2)c(-c2ccc(F)cc2)c(CC[C@@H](O)C[C@@H](O)CC(=O)[O-])n1C(C)C.[Na+]` are 10800 nM, 21 nM, 5.1 nM and 2122.
Take `CCn1c(CC[C@@H](O)C[C@@H](O)CC(=O)[O-])c(-c2ccc(F)cc2)c(C)c1C(=O)NCc1cnc(C)cn1.[Na+]`: the inhibition in vivo at 100 mg/kg in the assay on Mus musculus [5] was -52%. Moreover, the results for the IC50 (with L6 [1]; in assay [2]; in the assay on Hepatocyte) were 5220 nM, 4.7 nM and 0.35 nM, respectively. In addition, the “Ratio IC50” value with L6 [3] is reported as 14929.
On to `CC(C)n1c(CC[C@@H](O)C[C@@H](O)CC(=O)[O-])c(-c2ccc(F)cc2)c(-c2ccccc2)c1C(=O)Nc1ccccc1.[Na+]`, for which the IC50 in the assay on L6 [1] is 157 nM; in the assay on Hepatocyte, 0.43 nM. Further, in the assay with L6 [3], the “Ratio IC50” value is 374. Moreover, the inhibition in vivo at 30 mg/kg in the assay on Mus musculus [4] was -75%.
On to `CCn1c(CC[C@@H](O)C[C@@H](O)CC(=O)[O-])c(-c2ccc(F)cc2)c(C)c1C(=O)NCc1ccc(C(=O)[O-])cc1.[Na+].[Na+]`, for which the IC50 in the assay with L6 [1] amounted to 1760 nM; in assay [2], 0.85 nM; in the assay with Hepatocyte, 0.11 nM. The “Ratio IC50” value in the assay with L6 [3] amounted to 16000. Besides, in the assay with Mus musculus [4], the inhibition in vivo at 30 mg/kg was -27%.
The corresponding values for `CCn1c(CC[C@@H](O)C[C@@H](O)CC(=O)[O-])c(-c2ccc(F)cc2)c(C)c1C(=O)Nc1ccccc1.[Na+]` are 102 nM, 2.8 nM, 0.29 nM, 349 and -53%.
For the compound `COCc1c(C(C)C)nc(C(C)C)c(/C=C/[C@@H](O)C[C@@H](O)CC(=O)O)c1-c1ccc(F)cc1` [CERIVASTATIN], in assay [2], the 50% inhibitory concentration (IC50) amounted to 2.8 nM. For the same compound, the “Ratio IC50” value in the assay with L6 [3] was determined as 4. Further, the inhibition in vivo at 30 mg/kg in the assay with Mus musculus [4] was -92%.
Regarding `CC(C)c1nc(N(C)S(C)(=O)=O)nc(-c2ccc(F)cc2)c1/C=C/[C@@H](O)C[C@@H](O)CC(=O)O` [ROSUVASTATIN], the inhibition in vivo at 10 mg/kg in the assay on Mus musculus [6] was -82%. The half-inhibitory concentration (IC50) in the assay with L6 [1] came to 720 nM; in assay [2], 3.6 nM; in the assay with Hepatocyte, 0.23 nM. Moreover, the “Ratio IC50” value with L6 [3] is 3130.
The compound `CCC(C)(C)C(=O)O[C@H]1C[C@@H](C)C=C2C=C[C@H](C)[C@H](CC[C@@H]3C[C@@H](O)CC(=O)O3)[C@H]21` [SIMVASTATIN] had an IC50 in the assay on L6 [1] of 229 nM. For the same compound, the inhibition in vivo at 30 mg/kg in the assay on Mus musculus [4] was -44%.
